Results pooled from the literature.
Lines come from different studies, so protocols differ.
Target: Serine/threonine-protein kinase Nek6 (NEK6, Homo sapiens, UniProt Q9HC98)

COc1cc(-c2cn(C3CCc4ccccc4N(CC(F)(F)F)C3=O)nn2)ccc1-n1ccc(C)n1 (stereo not shown) — remaining binding (cell-free assay; competition with immobilised ligand; 1 µM): 100%
F[C@@H]1CCN(c2nccc(-c3cnn4ncccc34)n2)C1 — remaining binding (binding; 1 µM): 100%
Cc1cnc(Nc2ccc(C(=O)N3CCC(N4CCCC4)CC3)cc2)nc1-c1cc2ccccc2s1 — remaining binding (binding; competition with immobilised ligand; 1 µM): 10%
C=CC(=O)N1CCC(C(=O)NCC(=O)N2CCN(c3nc(-c4cnc(N)nc4C(F)F)nc(N4CCOCC4)n3)CC2)CC1 — remaining binding (binding; competition with immobilised ligand; 1 µM): 95%
Nc1ncc2c(n1)-c1c([nH]c3ccc(C#CC4CC4)cc13)CCCC2 — remaining binding (binding; competition with immobilised ligand; 1 µM): 90%
COc1ccc2c(O[C@@H]3C[C@H]4C(=O)N[C@]5(C(=O)O)CC5/C=C\CCCCC[C@H](NC(=O)OC5CCCC5)C(=O)N4C3)cc(-c3csc(NC(=O)C(C)C)n3)nc2c1C (stereo partly shown) — remaining binding (cell-free assay; competition with immobilised ligand; 1 µM): 98%
O=C(Nc1c[nH]nc1C(=O)NC1CCNCC1)c1cc(F)cc(F)c1 — remaining binding (binding; competition with immobilised ligand; 1 µM): 100%
CCN1CCN(Cc2ccc(C(=O)Nc3ccc(C)c(Oc4ccc5c(c4)CC(=O)N5)c3)cc2C(F)(F)F)CC1 — remaining binding (binding; competition with immobilised ligand; 1 µM): 100%
N[C@H]1CCN(c2nccc(-c3cnn4ncccc34)n2)C1 — remaining binding (binding; 1 µM): 100%
C[C@@H](c1cccc(C#N)c1)n1cc(Cl)cc(C(N)=O)c1=N — remaining binding (cell-free assay; competition with immobilised ligand; 1 µM): 79%
Cc1cnn2ncc(-c3ccnc(N(C)C)n3)c2c1 — remaining binding (binding; 1 µM): 100%
O=C(NCCCN1CCOCC1)c1ccc(Nc2nccc(-c3cc4ccccc4s3)n2)cc1 — remaining binding (binding; competition with immobilised ligand; 1 µM): 81%
C[C@H]1CCN(c2nccc(-c3cnn4ncccc34)n2)C1 — remaining binding (binding; 1 µM): 100%
CCc1ccccc1C(=O)Nc1n[nH]c2c(C)c(F)c(C3C(C#N)=C(C)N(C)C(C)=C3C#N)cc12 — remaining binding (cell-free assay; competition with immobilised ligand; 1 µM): 75%
CN(CCCC(F)(F)F)c1nccc(-c2cnn3ncccc23)n1 — remaining binding (binding; 1 µM): 100%
O=C(NCc1ncc(C(F)(F)F)cc1Cl)c1ccc2c(c1)C1(CCS(=O)(=O)CC1)[C@H](C1CC1)N2S(=O)(=O)c1ccc(F)cc1 — remaining binding (cell-free assay; competition with immobilised ligand; 1 µM): 100%
COc1cnc(Nc2cccc(S(N)(=O)=O)c2)nc1N1CCN(c2ccccc2)C(=O)C1 — remaining binding (binding; competition with immobilised ligand; 1 µM): 98%
NS(=O)(=O)c1cc(NC(=O)C2(c3ccccc3Cl)CC2)ccc1Oc1cccc(Cl)c1 — remaining binding (cell-free assay; competition with immobilised ligand; 1 µM): 81%
CN(C)c1nccc(-c2cnc3ncccn23)n1 — remaining binding (binding; 1 µM): 94%
C[C@@H](c1ccc(-n2cnc3c(N)ncnc32)cc1)N1CCc2nn(C)c(Cc3ccccc3)c2C1=O — remaining binding (binding; competition with immobilised ligand; 0.1 µM): 90%
CN(C)c1nccc(-c2cnn3ncccc23)n1 — remaining binding (binding; 1 µM): 100%
O=C(NCCCN1CCOCC1)c1ccc(Nc2ncc(Cl)c(-c3ccc(Cl)s3)n2)cc1 — remaining binding (binding; competition with immobilised ligand; 1 µM): 2.5%
